What was measured:
HeLa [1] = assay: Tumor promoter activity in human HeLa cells assessed as enhancement of incorporation of 32Pi into phospholipid per mg of protein at 0.1 nM; format: ADME, cell-based; conditions: 0.0001 µM
Summary of the method: (§1)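 HeLa cells treated with compound in 0.2% DMSO (vehicle control). Radioactive inorganic phosphate (32Pi) uptake into phospholipids measured by a previously reported method with slight modifications. Results given as cpm per mg protein relative to the DMSO control, with standard deviation. Compound tested at 10^-10 to 10^-7 M.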

HeLa [2] = assay: Tumor promoter activity in human HeLa cells assessed as enhancement of incorporation of 32Pi into phospholipid per mg of protein at 1 nM; format: ADME, cell-based; conditions: 0.001 µM; summary of the method: as §1
HeLa [3] = assay: Tumor promoter activity in human HeLa cells assessed as enhancement of incorporation of 32Pi into phospholipid per mg of protein at 10 nM; format: ADME, cell-based; conditions: 0.01 µM; summary of the method: as §1
HeLa [4] = assay: Tumor promoter activity in human HeLa cells assessed as enhancement of incorporation of 32Pi into phospholipid per mg of protein at 0.1 uM; format: ADME, cell-based; summary of the method: as §1
[5] = Displacement of [3H]TPA from phorbol ester receptor in ICR mouse epidermal particulate
Summary of the method: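 Competition for specific [3H]-TPA binding to a particulate fraction from dorsal epidermis of female ICR mice, by the cold Me2CO filter method with slight modifications. IC50 (concentration giving 50% inhibition) found by probit analysis. Because IC50 drifts between particulate preparations, all compounds were run together on one fraction. Value reported as log 1/M.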

SMILES	relative 32Pi incorporation (HeLa [1])	relative 32Pi incorporation (HeLa [2])	relative 32Pi incorporation (HeLa [3])	relative 32Pi incorporation (HeLa [4])	pIC50 [5]
C=C[C@](C)(CCC=C(C)C)c1ccc2c3c(c[nH]c13)C[C@@H](CO)NC(=O)[C@H](C(C)C)N2C	1.05	1.57	4.59	8.36	
CC(C)=CCC/C(C)=C/Cc1ccc2c3c(c[nH]c13)C[C@@H](CO)NC(=O)[C@H](C(C)C)N2C	0.97	1.41	2.61	6.64	8.05
C=C[C@@]1(C)CC[C@](C)(C(C)C)c2cc3c4c(c[nH]c4c21)C[C@@H](CO)NC(=O)[C@H](C(C)C)N3C	1.19	1.82	6.72	7.46	

Reference: ChEMBL document CHEMBL1149047, “New teleocidin-related metabolites, (-)-7-geranylindolactam V and blastmycetin F, from Streptoverticillium blastmyceticum” (J Nat Prod, 1994)
